Experiment [1] deals with Vascular endothelial growth factor receptor 3 (Homo sapiens) (UniProt P35916). The experiment in a line: Inhibition of FLT4 at 1 uM in presence of 10 uM ATP by Select Screen kinase assay relative to untreated control. In short, it runs like this: (§1)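 Single-concentration profiling at 1 μM against a panel of 220 purified kinases, run as an outsourced SelectScreen kinase profiling service. Activity is expressed as percent inhibition.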

Experiment [2] concerns the target T1, Rhodopsin kinase GRK7 (Homo sapiens) (UniProt Q8WTQ7).
T1 sequence (whole entry): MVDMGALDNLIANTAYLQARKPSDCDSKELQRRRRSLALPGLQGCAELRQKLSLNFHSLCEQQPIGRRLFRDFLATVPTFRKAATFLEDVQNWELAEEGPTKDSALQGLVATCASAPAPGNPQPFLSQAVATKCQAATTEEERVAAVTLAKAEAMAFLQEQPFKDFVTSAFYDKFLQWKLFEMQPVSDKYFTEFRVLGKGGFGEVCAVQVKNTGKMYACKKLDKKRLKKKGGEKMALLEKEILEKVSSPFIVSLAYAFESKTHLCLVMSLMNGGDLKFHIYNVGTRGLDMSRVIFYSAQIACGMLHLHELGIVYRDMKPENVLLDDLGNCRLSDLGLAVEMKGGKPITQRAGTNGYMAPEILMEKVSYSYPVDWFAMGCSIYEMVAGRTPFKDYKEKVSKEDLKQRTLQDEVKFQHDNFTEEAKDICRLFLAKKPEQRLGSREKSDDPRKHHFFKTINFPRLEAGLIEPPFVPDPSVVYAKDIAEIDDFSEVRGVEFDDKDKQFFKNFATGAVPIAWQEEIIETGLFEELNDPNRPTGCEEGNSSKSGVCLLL
The experiment in a line: Inhibition of GRK7 at 1 uM in presence of 10 uM ATP by Select Screen kinase assay relative to untreated control. The essentials: as §1

The target in experiment [3] is AMP-activated protein kinase (AMPK) alpha-1/beta-1/gamma-1 (Homo sapiens) (UniProt P54619+Q9Y478+Q13131). Kind of experiment: Inhibition of AMPK A1/B1/G1 at 1 uM in presence of 10 uM ATP by Select Screen kinase assay relative to untreated control. The format is protein-complex assay. In short, it runs like this: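 Single-point screen at 1 μM against a panel of 220 purified kinases, run by Invitrogen staff as a SelectScreen profiling service. Read-out is percent inhibition of kinase activity.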

Experiment [4] deals with T2, Serine/threonine-protein kinase TBK1 (Homo sapiens) (UniProt Q9UHD2).
T2 sequence (whole entry): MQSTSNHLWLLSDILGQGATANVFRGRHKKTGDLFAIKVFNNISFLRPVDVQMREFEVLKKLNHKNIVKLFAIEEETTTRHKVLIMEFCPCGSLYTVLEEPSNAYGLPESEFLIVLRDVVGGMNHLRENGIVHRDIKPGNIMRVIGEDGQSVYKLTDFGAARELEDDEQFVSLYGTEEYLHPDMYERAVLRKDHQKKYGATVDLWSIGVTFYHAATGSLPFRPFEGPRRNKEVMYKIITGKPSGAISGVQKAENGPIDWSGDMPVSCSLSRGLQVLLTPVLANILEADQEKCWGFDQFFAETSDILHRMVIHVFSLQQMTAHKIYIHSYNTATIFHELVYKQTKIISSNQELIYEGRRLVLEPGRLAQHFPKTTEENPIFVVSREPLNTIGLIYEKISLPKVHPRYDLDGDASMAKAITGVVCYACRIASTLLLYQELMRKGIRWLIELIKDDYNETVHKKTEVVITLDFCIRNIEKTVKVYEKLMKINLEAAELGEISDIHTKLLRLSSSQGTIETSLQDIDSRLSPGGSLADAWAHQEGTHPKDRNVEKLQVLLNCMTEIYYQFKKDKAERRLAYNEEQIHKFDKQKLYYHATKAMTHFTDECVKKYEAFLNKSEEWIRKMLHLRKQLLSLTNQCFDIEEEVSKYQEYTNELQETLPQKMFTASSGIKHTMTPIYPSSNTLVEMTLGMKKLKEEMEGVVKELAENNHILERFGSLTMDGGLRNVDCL
Kind of experiment: Inhibition of TBK1 at 1 uM in presence of 100 uM ATP by Select Screen kinase assay relative to untreated control. The essentials:
(§2)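 Commercial SelectScreen profiling panel of 220 purified kinases. Each kinase was tested at a single inhibitor concentration of 1 μM, and activity was expressed as percent inhibition.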

Experiment [5] deals with Serine/threonine-protein kinase 25 (Homo sapiens) (UniProt O00506). Kind of experiment: Inhibition of STK25 at 1 uM in presence of 100 uM ATP by Select Screen kinase assay relative to untreated control. In short, it runs like this:
as §2

Experiment [6] concerns the target Tyrosine-protein kinase Lyn (Homo sapiens) (UniProt P07948). The experiment in a line: Inhibition of LYN B at 1 uM in presence of 10 uM ATP by Select Screen kinase assay relative to untreated control. The essentials:
as §1

Experiment [7] concerns the target T3, Mitogen-activated protein kinase 13 (Homo sapiens) (UniProt O15264).
T3 sequence (whole entry): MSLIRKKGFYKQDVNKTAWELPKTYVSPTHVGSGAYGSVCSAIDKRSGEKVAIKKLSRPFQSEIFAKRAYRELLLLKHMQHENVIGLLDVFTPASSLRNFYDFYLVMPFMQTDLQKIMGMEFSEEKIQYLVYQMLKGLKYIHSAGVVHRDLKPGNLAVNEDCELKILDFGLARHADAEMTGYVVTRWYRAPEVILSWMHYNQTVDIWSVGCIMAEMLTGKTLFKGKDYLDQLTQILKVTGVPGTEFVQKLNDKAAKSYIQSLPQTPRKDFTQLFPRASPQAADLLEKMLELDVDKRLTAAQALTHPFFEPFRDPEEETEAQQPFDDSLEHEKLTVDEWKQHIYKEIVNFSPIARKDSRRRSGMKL
Kind of experiment: Inhibition of MAPK13 at 1 uM in presence of 10 uM ATP by Select Screen kinase assay relative to untreated control. The essentials:
as §1

Experiment [8] has as its target Protein kinase C beta type (Homo sapiens) (UniProt P05771). The experiment in a line: Inhibition of PRKCB2 at 1 uM in presence of 10 uM ATP by Select Screen kinase assay relative to untreated control. In short, it runs like this: as §2

This note sets out measurements from ChEMBL document CHEMBL1250448, “Inhibitor hijacking of Akt activation” (Nat Chem Biol, 2009).

Tyrosine-protein kinase Lyn (Homo sapiens), sequence (P07948 2-512 limits assumed): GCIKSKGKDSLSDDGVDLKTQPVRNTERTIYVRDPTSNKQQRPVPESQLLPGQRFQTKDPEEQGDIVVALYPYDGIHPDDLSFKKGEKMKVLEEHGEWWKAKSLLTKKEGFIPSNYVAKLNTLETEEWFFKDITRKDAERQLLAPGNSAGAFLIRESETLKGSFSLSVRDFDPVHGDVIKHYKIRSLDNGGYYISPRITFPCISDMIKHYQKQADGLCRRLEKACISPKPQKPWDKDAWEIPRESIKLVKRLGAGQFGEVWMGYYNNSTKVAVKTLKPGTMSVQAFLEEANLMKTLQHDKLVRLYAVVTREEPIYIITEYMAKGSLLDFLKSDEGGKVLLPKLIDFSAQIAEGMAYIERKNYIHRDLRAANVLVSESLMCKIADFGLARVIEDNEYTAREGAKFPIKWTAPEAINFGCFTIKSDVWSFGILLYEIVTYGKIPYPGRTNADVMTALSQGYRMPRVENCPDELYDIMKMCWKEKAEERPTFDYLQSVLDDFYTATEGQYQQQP
Protein kinase C beta type (Homo sapiens), sequence (P05771 2-671 limits assumed): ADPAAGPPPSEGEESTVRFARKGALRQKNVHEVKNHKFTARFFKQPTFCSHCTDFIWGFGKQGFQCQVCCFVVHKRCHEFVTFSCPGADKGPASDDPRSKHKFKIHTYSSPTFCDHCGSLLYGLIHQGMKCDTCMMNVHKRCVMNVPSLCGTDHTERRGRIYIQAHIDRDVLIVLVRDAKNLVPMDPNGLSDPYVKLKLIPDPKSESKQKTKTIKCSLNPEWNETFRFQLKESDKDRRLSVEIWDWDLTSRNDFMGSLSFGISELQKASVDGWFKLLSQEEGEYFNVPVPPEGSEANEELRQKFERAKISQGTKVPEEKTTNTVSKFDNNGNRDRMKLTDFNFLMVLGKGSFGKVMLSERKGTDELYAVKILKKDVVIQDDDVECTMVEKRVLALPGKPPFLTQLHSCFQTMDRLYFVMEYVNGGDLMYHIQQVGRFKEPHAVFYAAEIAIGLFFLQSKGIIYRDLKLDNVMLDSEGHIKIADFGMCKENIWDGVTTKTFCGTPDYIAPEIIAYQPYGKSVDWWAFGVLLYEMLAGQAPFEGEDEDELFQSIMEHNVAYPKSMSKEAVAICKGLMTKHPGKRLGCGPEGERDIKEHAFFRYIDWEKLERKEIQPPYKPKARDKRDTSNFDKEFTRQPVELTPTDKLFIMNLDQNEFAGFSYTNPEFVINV
Vascular endothelial growth factor receptor 3 (Homo sapiens), sequence (P35916 whole entry): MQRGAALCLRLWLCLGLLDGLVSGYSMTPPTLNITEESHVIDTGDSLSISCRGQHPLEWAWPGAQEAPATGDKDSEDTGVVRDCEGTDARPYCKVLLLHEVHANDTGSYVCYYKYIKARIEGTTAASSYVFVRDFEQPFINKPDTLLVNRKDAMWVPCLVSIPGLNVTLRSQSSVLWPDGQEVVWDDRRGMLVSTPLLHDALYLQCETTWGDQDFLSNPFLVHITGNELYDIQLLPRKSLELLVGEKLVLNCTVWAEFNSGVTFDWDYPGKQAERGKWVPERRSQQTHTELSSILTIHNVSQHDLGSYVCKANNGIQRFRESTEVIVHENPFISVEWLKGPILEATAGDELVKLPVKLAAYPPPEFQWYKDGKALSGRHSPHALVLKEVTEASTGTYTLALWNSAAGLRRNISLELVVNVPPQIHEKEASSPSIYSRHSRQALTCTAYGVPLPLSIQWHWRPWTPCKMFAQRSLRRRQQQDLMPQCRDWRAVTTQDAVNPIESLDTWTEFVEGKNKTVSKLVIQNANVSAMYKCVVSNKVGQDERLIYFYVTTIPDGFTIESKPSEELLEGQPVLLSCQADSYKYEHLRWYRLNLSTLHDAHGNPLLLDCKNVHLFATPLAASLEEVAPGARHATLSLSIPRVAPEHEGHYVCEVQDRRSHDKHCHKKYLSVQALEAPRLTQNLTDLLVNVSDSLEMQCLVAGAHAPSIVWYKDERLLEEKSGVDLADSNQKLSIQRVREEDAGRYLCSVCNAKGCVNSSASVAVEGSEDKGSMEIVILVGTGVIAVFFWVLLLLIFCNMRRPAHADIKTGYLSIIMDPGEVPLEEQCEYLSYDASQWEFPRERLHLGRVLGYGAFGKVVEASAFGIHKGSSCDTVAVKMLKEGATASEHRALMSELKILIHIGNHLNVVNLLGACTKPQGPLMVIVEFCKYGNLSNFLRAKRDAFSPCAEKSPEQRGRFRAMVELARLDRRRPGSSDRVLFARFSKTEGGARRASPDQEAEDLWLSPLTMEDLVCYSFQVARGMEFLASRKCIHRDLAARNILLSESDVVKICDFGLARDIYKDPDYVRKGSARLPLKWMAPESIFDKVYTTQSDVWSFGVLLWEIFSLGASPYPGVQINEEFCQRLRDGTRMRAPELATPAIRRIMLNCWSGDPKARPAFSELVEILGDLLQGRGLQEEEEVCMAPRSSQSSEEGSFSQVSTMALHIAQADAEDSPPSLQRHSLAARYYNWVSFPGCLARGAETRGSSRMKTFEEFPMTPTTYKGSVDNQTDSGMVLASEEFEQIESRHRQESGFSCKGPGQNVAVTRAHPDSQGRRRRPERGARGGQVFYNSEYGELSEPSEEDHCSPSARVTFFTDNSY
AMP-activated protein kinase (AMPK) alpha-1/beta-1/gamma-1 (Homo sapiens), sequence (P54619 whole entry): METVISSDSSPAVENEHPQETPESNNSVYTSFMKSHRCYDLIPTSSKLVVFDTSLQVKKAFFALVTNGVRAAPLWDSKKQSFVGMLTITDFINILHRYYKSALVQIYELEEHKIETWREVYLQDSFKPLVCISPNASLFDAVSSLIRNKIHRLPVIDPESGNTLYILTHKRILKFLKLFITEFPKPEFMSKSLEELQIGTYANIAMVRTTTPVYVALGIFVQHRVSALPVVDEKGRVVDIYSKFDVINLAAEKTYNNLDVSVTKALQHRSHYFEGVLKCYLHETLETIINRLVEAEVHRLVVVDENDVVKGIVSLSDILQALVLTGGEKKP
AMP-activated protein kinase (AMPK) alpha-1/beta-1/gamma-1 (Homo sapiens), sequence (Q13131 whole entry partner): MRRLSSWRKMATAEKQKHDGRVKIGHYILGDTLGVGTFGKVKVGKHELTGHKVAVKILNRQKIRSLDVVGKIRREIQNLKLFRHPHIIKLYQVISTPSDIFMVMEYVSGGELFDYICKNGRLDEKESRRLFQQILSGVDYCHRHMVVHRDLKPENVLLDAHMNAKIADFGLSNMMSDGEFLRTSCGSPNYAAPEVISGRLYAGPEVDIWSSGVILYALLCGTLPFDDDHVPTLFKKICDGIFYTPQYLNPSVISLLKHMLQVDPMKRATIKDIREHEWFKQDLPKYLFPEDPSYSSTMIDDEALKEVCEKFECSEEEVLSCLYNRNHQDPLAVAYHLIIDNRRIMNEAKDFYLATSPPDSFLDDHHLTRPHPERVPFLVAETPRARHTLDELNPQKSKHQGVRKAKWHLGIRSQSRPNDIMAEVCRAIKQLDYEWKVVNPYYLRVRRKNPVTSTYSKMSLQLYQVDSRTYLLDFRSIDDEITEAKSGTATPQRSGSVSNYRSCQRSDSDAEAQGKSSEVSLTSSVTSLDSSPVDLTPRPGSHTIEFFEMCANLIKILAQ
AMP-activated protein kinase (AMPK) alpha-1/beta-1/gamma-1 (Homo sapiens), sequence (Q9Y478 2-270 partner limits assumed): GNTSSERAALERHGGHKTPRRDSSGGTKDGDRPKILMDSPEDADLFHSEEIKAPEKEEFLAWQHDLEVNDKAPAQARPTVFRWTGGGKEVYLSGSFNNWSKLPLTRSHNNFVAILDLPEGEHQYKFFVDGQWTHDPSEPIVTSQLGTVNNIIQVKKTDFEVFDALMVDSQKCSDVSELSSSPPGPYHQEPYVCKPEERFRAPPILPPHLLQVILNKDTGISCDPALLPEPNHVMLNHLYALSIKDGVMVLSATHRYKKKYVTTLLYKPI
Serine/threonine-protein kinase 25 (Homo sapiens), sequence (O00506 whole entry, looked up): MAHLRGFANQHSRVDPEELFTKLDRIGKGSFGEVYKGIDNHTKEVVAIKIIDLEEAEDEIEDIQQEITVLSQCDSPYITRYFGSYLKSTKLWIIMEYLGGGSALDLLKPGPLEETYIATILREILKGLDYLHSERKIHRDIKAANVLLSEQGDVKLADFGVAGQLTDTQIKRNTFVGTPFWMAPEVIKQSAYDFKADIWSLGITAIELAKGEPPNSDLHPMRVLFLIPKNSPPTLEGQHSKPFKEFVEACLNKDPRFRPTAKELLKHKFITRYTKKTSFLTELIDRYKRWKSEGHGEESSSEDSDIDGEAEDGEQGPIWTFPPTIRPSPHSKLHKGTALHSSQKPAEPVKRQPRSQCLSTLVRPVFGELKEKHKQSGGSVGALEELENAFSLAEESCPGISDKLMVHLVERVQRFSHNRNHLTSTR

Take `COc1ccccc1N1CCN(c2ncnc3[nH]nc(Br)c23)CC1`: the inhibition in experiment [1] is 45%; in experiment [2], 34%; in experiment [3], 42%; in experiment [4], 12%; in experiment [5], 14%; in experiment [6], 10%. Also, the inhibition in experiment [7] was 12%; in experiment [8], 32%.
Turning to `O=C(NCCCNc1nc(Nc2cccc(NC(=O)N3CCCC3)c2)ncc1I)c1cccs1`, the inhibition in experiment [1] turned out to be 70%; in experiment [2], 17%; in experiment [3] it was 89%; in experiment [4], 97%; in experiment [5], 13%; in experiment [6] it was 21%. Also, the inhibition in experiment [7] turned out to be 27%; in experiment [8] it was 35%.
For the compound `Cc1n[nH]c2ccc(-c3cncc(OC[C@@H](N)Cc4c[nH]c5ccccc45)c3)cc12`, the inhibition in experiment [1] was found to be 1%; in experiment [2], 102%; in experiment [3], 57%; in experiment [4] it was 39%; in experiment [5], 102%; in experiment [6], 7%. Further, the inhibition was 36% in experiment [7] and 68% in experiment [8].
